High-throughput results from PubChem.
In the library only some 2.5% were active in any assay of this set; here they are far more common.
zfTRPN1 agonist: zebrafish TRPN1 (NompC) channel agonism. HEK293 zebrafish TRPN1-YFP, Fluo-8 calcium fluorescence; 100% = response to 87 µM carbachol. activation, % at 3 µM. 220,000 tested, 0.18% active;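 active means activation above its plate's cutoff, the mean activation of test wells on that plate plus 3 SD, cut at about 19% in these data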
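Material – zebrafish TRPN1-YFP in HEK293 cells · Doses – 3 µM single point · Schedule – dye 1 h 37 °C plus 30 min RT · Signal – Fluo-8 calcium fluorescence, excitation 470-495 nm, emission 515-575 nm · Read-out – % activation versus carbachol response · Control set – carbachol high, DMSO low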
CHO parental Ca: counter-screen for OX1R antagonists: effect in parental CHO cells; parental CHO-K1, ATP-induced calcium, Fluo-8 fluorescence; inhibition, % at 5.6 µM; 330,000 tested, 0.63% active; AID 463079;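 active means inhibition above that plate's mean sample inhibition plus 3 SD, cut at about 26% in these data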
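Test system: parental CHO cells; detection: calcium-sensitive Fluo-8 fluorescence; evaluation: percent inhibition of calcium signal; also added: ATP as calcium-mobilizing challenge; repeats: one well per compound; control set: ATP-challenged DMSO wells low, unchallenged DMSO wells high; compound: single nominal dose of 5.6 µM per compound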
OX1R antag-1: antagonists of human orexin 1 receptor. O43613. CHO/OX1R cells, Fluo-8 calcium fluorescence, orexin A. inhibition, % at 5 µM. 330,000 tested, 0.43% active;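 active means inhibition above its plate's threshold, mean inhibition of all tested compounds on the plate plus 3 SD, cut at about 37% in these data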
OX1R antag-2: antagonists of human orexin 1 receptor (OX1R); OX1R-expressing cells, FRET antagonist read-out; inhibition, % at 6.6 µM; 330,000 tested, 1.8% active; O43613; in the data active means inhibition mostly above about 38%, no sharp cut-off; inactive means mostly below about 40%
TRPML3 ag: human mucolipin-3 channel agonism. AID 1448. Q8TDD5. 220,000 tested, 0.29% active. activation, % at 3 µM. HEK293 TRPML3-YFP, Fluo-8 calcium fluorescence; 100% = the carbachol control signal;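 active means activation above its plate's cutoff, the mean activation of the plate's test wells plus 3 SD, cut at about 12% in these data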
Target sequence (Q8TDD5 whole entry, looked up): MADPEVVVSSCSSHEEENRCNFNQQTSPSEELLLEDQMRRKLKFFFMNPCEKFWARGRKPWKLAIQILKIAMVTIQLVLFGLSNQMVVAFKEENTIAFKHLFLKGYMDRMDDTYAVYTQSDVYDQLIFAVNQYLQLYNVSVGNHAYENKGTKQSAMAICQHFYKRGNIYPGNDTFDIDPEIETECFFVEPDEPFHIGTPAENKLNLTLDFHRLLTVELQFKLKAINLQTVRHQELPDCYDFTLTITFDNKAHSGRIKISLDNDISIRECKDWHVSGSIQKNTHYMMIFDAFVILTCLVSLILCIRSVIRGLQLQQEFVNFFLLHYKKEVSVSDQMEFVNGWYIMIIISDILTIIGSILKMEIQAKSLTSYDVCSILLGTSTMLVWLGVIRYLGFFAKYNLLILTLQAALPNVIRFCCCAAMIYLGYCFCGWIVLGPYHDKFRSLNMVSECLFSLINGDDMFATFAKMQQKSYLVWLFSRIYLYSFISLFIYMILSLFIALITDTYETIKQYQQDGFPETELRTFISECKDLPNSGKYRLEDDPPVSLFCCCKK
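Test system – HEK293 line with stable expression of human TRPML3-YFP channel · Control set – carbachol 87 µM final as high control (100%), DMSO as low control (0%) · Signal – Fluo-8 calcium dye fluorescence, ex 470-495, em 515-575 nm · Incubation – 1-h 37 °C dye load, 5-s basal, 120-s post-compound reads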
Each line names hits and unclear results; the compound was inactive in the other large screens.

O=C(NN1C(=O)/C(=C\c2ccc(O)c([N+](=O)[O-])c2)SC1=S)c1ccccc1Cl	OX1R antag-2 63.9
CCC1CCCCN1S(=O)(=O)c1ccc(NC(=O)c2ccncc2)cc1 (centres undefined)	CHO parental Ca 42 (no result: zfTRPN1 agonist, TRPML3 ag)
O=C(O)c1ccc(C(=O)c2ccc3c(c2)C(=O)N(Cc2ccco2)C3=O)cc1	OX1R antag-2 50
O=S(=O)(Nc1ccc2c(c1)OCCO2)c1ccc(F)c(F)c1	none (no result: zfTRPN1 agonist, TRPML3 ag)
O=C(N/N=C/c1cc(Cl)cc([N+](=O)[O-])c1O)c1ccc2c(c1)OCO2	OX1R antag-2 56 (no result: zfTRPN1 agonist, TRPML3 ag)
O=C(NCc1cccs1)c1cc(-c2ccccc2)nc2ccccc12	none
Cc1csc(=O)n1CCC(=O)OCc1nnc(-c2ccc([N+](=O)[O-])cc2)o1	OX1R antag-2 49.9 (no result: zfTRPN1 agonist, TRPML3 ag)
O=C(NCCCNC(=O)c1ccco1)c1ccc(F)cc1	none (no result: zfTRPN1 agonist, TRPML3 ag)
C=C(C)C(=O)OCC(O)COc1ccc(C(C)(C)c2ccc(OCC(O)COC(=O)C(=C)C)cc2)cc1 (centres undefined)	CHO parental Ca 57 (no result: zfTRPN1 agonist, TRPML3 ag)
CN(C)CCNC(=O)c1onc(CSc2nc3ccccc3[nH]2)c1C(=O)NCCN(C)C	none (no result: zfTRPN1 agonist, TRPML3 ag)
O=C(N/N=C/c1c[nH]c2ccccc12)c1ccc2c(c1)OCCO2	none
CN1CCN(Cc2c(O)ccc3c(-c4ccccc4)cc(=O)oc23)CC1	none
CCn1c(=O)c2cc(C(=O)Nc3ccc(OC)cc3OC)sc2c2ccccc21	none
Cn1c(-c2ccc([N+](=O)[O-])cc2)nc2ccccc21	OX1R antag-2 51.5
CCc1ccc(S(=O)(=O)/N=C2\C=C(Nc3ccc(C(=O)O)cc3)C(=O)c3ccccc32)cc1	OX1R antag-2 52 (no result: zfTRPN1 agonist, TRPML3 ag)
Cc1ccc(NN2C(=O)C=C(c3ccccc3)C2=O)cc1	none (no result: CHO parental Ca, OX1R antag-1, OX1R antag-2)
CN1C2CCC1CC(OC(=O)C(CO)c1ccccc1)C2 (centres undefined)	none (no result: zfTRPN1 agonist, TRPML3 ag)
COc1ccccc1NC(=O)COC(=O)CN1C(=O)C(=O)c2ccccc21	none (no result: zfTRPN1 agonist, TRPML3 ag)
Cc1ccc(-c2csc(C3=C(O)CN(NC(=O)c4ccco4)C3=N)n2)cc1	none
O=C(NC(=S)N1CCCCC1)c1csc([N+](=O)[O-])c1	OX1R antag-2 37
O=C(CN1C(=O)CSc2ccc(S(=O)(=O)N3CCOCC3)cc21)NCc1ccc(Cl)cc1	OX1R antag-2 48 (no result: zfTRPN1 agonist, TRPML3 ag)
COc1ccc(NC(=O)CSc2nc3nc(-c4cccs4)cc(C(F)(F)F)c3c(=O)[nH]2)c(OC)c1	none
CCN(CC)S(=O)(=O)c1ccc(C(=O)NCC2CCCCC2)cc1	none (no result: zfTRPN1 agonist, TRPML3 ag)
COc1cc(/C=N/N2C(=O)CSC2=S)cc(Br)c1O	zfTRPN1 agonist 41, TRPML3 ag 24 (no result: CHO parental Ca, OX1R antag-1, OX1R antag-2)
NC(=O)c1cc2ccccc2o/c1=N\NC(=O)c1ccncc1	OX1R antag-2 69
Cc1ccc(C(=O)/C=C/NNC(=O)c2ccccc2O)cc1	none (no result: zfTRPN1 agonist, TRPML3 ag)
COc1cc(NC2=Nc3cccc4cccc2c34)cc(OC)c1OC	none
CCOC(=O)CNC(=O)CSc1ncnc2c1cnn2-c1ccc(Cl)cc1	none
O=C(O)c1ccccc1/C=N/Nc1ccc(S(=O)(=O)N2CCOCC2)cc1[N+](=O)[O-]	none
CCOc1ccc(N(CC(=O)NCCSCc2ccccc2)S(=O)(=O)c2ccccc2)cc1	none (no result: zfTRPN1 agonist, TRPML3 ag)
CCOC(=O)/C(C#N)=N/Nc1ccc(S(=O)(=O)N2CCc3ccccc32)cc1	none
COc1ccccc1CCNC(=O)C(=O)NCC1OCCCN1S(=O)(=O)c1ccc(F)cc1C (centres undefined)	none (no result: zfTRPN1 agonist, TRPML3 ag)
CCOc1ccccc1N(CC(=O)N1CCOCC1)S(=O)(=O)c1ccc(SC)cc1	zfTRPN1 agonist 57, TRPML3 ag 199 (no result: CHO parental Ca, OX1R antag-1, OX1R antag-2)
CSCCC(NC(=O)c1ccc([N+](=O)[O-])cc1Cl)C(=O)OCC(=O)NC(=O)CN1CCCC1=O (centres undefined)	OX1R antag-2 56 (no result: zfTRPN1 agonist, TRPML3 ag)
COc1cc(/C=C/C(=O)OCC(=O)Nc2nnc(-c3ccccc3)o2)cc(OC)c1OC	OX1R antag-2 72.0 (no result: zfTRPN1 agonist, TRPML3 ag)
Cc1ccc(C(=O)N2CCC3(CC2)NCCc2[nH]cnc23)cc1C	none (no result: zfTRPN1 agonist, TRPML3 ag)
C/C(=N\Nc1ccc([N+](=O)[O-])cc1[N+](=O)[O-])C(C)(C)C(C(=O)O)C(=O)O	OX1R antag-2 73
CSc1nc2ccc(NC(=O)c3cccs3)cc2s1	OX1R antag-2 37 (no result: zfTRPN1 agonist, TRPML3 ag)
O=S(=O)(Nc1ccc2c(c1)OCCO2)c1ccc2oc3ccccc3c2c1	OX1R antag-2 65
CCOC(=O)c1sc(NC(=O)c2cc(-c3ccc(C)cc3)nc3ccccc23)c(C#N)c1C	none
CCOc1ccccc1NC(=O)CSc1nc2nc(-c3cccs3)cc(C(F)(F)F)c2c(=O)[nH]1	OX1R antag-2 47
N/C(=N\OC(=O)c1ccc2ccccc2c1)c1cccc([N+](=O)[O-])c1	none
c1ccc(CCNc2ncnc3ccccc23)cc1	CHO parental Ca 32
Cc1ccc(N=C2NC(=O)/C(=C\c3cccs3)S2)cc1C	OX1R antag-2 57
Cn1nc(CC(=O)Nc2ccc3c(c2)OCCO3)c2ccccc2c1=O	CHO parental Ca 48, OX1R antag-1 47
COc1ccc(NS(=O)(=O)c2cccc(C(=O)OCC(=O)Nc3cc(C)on3)c2)cc1	none
Cc1csc2c(N3CCN(C(=O)c4ccc(C(C)(C)C)cc4)CC3)ncnc12	CHO parental Ca 37
COc1ccc2c(c1)c1nnc(SC)nc1n2C	OX1R antag-2 48
O=C(c1ccc(-c2ccc([N+](=O)[O-])cc2)o1)N1CCCCC1	none
COCCCn1cnnc1SCc1nc2sc(C(C)=O)c(C)c2c(=O)[nH]1	none
COc1ccc(Nc2ccc(C(=O)O)cc2[N+](=O)[O-])cc1	OX1R antag-2 55
Cc1ccc(C(=O)Nc2ccc(C(=O)N/N=C/c3ccccn3)cc2)cc1	CHO parental Ca 34.6 (no result: zfTRPN1 agonist, TRPML3 ag)
O=C(NN1C(=O)C2C3C=CC([C@@H]2C1=O)C31CC1)c1ccccc1 (some centres undefined)	none
COc1ccc(NS(=O)(=O)c2cccc(C(=O)NNC(=O)c3ccc(=O)[nH]c3)c2)cc1	none (no result: zfTRPN1 agonist, TRPML3 ag)
C/C(=C/C(=O)O)C(=O)Nc1cccc(C(F)(F)F)c1	none
CCOc1cc(/C=C2\SC(=S)N(NS(=O)(=O)c3ccccc3)C2=O)ccc1O	none (no result: zfTRPN1 agonist, TRPML3 ag)
CCN(CC(=O)Nc1c(F)cccc1F)C(=O)Cc1csc(-c2ccccc2)n1	OX1R antag-2 63 (no result: zfTRPN1 agonist, TRPML3 ag)
CCc1nnc(N/N=C/c2c(C)[nH]c3ccccc23)n1N	OX1R antag-2 68
c1ccc2c(c1)nc1n2CCN1CCN1CCCC1	none (no result: zfTRPN1 agonist, TRPML3 ag)
CCCn1c(CN2CCN(c3cccc(Cl)c3)CC2)nc2c1c(=O)n(C)c(=O)n2C	CHO parental Ca 33.5
O=c1c2ccccc2nc2c3ccccc3c(NCCO)nn12	OX1R antag-2 50
Clc1ccc(-c2ccc(CNCc3ccccn3)o2)cc1	none (no result: zfTRPN1 agonist, TRPML3 ag)
O=C(c1ccc(-c2ccc(Cl)cc2)o1)N1CCN(c2ccc([N+](=O)[O-])cc2Cl)CC1	CHO parental Ca 37
